In ChEMBL document CHEMBL1212819, “Heteroadamantyl cannabinoids” (J Med Chem, 2010) one finds Ki data, which are given here for 17 compounds.

One test has as its target Cannabinoid receptor 1 (Rattus norvegicus, UniProt P20272). Kind of test: Displacement of [3H]CP-55940 from CB1 receptor in rat brain. In kind it is tissue-based. The essentials:
(§1)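 Competition binding against [3H]CP-55,940. CB1 came from rat brain membranes, and CB2 from membranes of HEK293 cells expressing mouse or human CB2. Curves were fitted by nonlinear regression to give IC50, and Ki was calculated from IC50. Each experiment was run in triplicate, and Ki values come from a single experiment.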

For test [1], the target named is Cannabinoid receptor 2 (Homo sapiens, UniProt P34972). Kind of test: Displacement of [3H]CP-55940 from human CB2 receptor expressed in HEK293 cell membranes. The essentials: as §1
Chain of Cannabinoid receptor 2 (Homo sapiens, UniProt P34972) (P34972 whole entry): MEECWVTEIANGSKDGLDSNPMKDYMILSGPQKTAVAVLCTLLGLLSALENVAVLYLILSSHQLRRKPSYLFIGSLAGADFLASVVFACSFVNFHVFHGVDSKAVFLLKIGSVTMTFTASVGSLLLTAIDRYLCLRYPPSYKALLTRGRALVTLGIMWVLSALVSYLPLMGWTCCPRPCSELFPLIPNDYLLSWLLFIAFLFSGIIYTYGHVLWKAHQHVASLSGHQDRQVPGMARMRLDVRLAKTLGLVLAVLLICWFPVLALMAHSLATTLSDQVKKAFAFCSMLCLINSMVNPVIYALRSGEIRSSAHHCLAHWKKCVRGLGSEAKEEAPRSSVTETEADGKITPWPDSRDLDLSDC
A general note: Loss of bound radioactivity is the signal in a displacement assay; it reports binding, not function.

The target of test [2] is Cannabinoid receptor 2 (Mus musculus, UniProt P47936). Kind of test: Displacement of [3H]CP-55940 from mouse CB2 receptor expressed in HEK293 cell membranes. The essentials:
as §1

Chain of Cannabinoid receptor 1 (P20272 whole entry): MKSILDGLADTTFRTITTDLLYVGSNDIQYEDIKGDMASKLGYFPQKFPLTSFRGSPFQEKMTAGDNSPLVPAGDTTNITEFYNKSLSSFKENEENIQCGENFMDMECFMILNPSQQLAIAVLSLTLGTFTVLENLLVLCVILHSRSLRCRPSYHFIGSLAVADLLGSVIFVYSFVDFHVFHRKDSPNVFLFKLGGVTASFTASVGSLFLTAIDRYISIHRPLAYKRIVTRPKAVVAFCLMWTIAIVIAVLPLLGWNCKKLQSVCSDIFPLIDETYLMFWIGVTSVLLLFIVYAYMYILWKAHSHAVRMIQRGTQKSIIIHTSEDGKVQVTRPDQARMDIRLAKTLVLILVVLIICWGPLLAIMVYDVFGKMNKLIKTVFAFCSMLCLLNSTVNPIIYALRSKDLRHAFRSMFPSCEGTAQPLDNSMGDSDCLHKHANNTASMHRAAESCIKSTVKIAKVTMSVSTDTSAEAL
Chain of Cannabinoid receptor 2 (Mus musculus, UniProt P47936) (P47936 whole entry): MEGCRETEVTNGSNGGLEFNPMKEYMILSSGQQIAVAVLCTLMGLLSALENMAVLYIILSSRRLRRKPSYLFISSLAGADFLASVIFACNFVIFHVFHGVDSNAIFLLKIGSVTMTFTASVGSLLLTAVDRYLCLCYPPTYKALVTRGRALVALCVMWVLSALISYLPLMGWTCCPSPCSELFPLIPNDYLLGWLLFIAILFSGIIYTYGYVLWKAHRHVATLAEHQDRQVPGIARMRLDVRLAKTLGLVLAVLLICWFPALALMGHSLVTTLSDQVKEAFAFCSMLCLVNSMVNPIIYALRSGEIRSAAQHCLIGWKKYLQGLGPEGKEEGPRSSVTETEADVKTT

One may read the Ki as a dissociation constant, usually derived from enzyme kinetics or from competition with a known ligand. For the compound `CC1(C)Oc2cc(N3C4CC5CC3CC(C4)O5)cc(O)c2[C@@H]2C[C@H](O)CC[C@H]21`, the inhibition constant Ki at Cannabinoid receptor 1 (read-out: Ki) was 1.8 µM; at Cannabinoid receptor 2 [1] (read-out: Ki) it was 1.8 µM; on Cannabinoid receptor 2 [2] it was 1.2 µM.
For the compound `CC1(C)Oc2cc(N3C4CC5CC3CC(C4)O5)cc(O)c2[C@@H]2C[C@@H](O)CC[C@H]21`, the Ki amounted to 22.4 µM at Cannabinoid receptor 1 (read-out: Ki), 14.9 µM on Cannabinoid receptor 2 [1] (read-out: Ki) and 17 µM on Cannabinoid receptor 2 [2].
For the compound `CC1(C)Oc2cc(C(=O)N3C4CC5CC3CC(C4)O5)cc(O)c2[C@@H]2C[C@H](O)CC[C@H]21`, the Ki entry is “Not Active” on Cannabinoid receptor 1, 20 µM on Cannabinoid receptor 2 [1] (read-out: Ki) and 2.5 µM on Cannabinoid receptor 2 [2].
For `CC1(C)Oc2cc(C(=O)N3C4CC5CC3CC(C4)O5)cc(O)c2[C@@H]2C[C@@H](O)CC[C@H]21` the same measures were “Not Active”, 25 µM and 8.6 µM.
`CC1(C)Oc2cc(CN3C4CC5CC3CC(C4)O5)cc(O)c2[C@@H]2C[C@H](O)CC[C@H]21`: the inhibition constant (Ki) on Cannabinoid receptor 1 (read-out: Ki) stood at 10 µM; at Cannabinoid receptor 2 [1] (read-out: Ki), 15 µM; on Cannabinoid receptor 2 [2], 8.7 µM.
`CC1(C)Oc2cc(CN3C4CC5CC3CC(C4)O5)cc(O)c2[C@@H]2C[C@@H](O)CC[C@H]21`: the results for the Ki on Cannabinoid receptor 1 (read-out: Ki), on Cannabinoid receptor 2 [1] (read-out: Ki) and at Cannabinoid receptor 2 [2] were 125 µM, 5 µM and 7.5 µM, respectively.
For `CC1(C)Oc2cc(C(=O)NC34CC5CC(CC(C5)C3)C4)cc(O)c2[C@@H]2C[C@H](O)CC[C@H]21` the same measures were 80 µM, 8.7 µM and 0.5 µM.
In the same order, the values of `CC1(C)Oc2cc(C(=O)NC34CC5CC(CC(C5)C3)C4)cc(O)c2[C@@H]2C[C@@H](O)CC[C@H]21` are 375 µM, 35 µM and 7.5 µM.
In the same order, the values of `CC1(C)Oc2cc(C(=O)NC3C4CC5CC(C4)CC3C5)cc(O)c2[C@@H]2C[C@H](O)CC[C@H]21` (some centres undefined) are 15 µM, 2.7 µM and 1.2 µM.
Consider `CC1(C)Oc2cc(C(=O)NC3C4CC5CC(C4)CC3C5)cc(O)c2[C@@H]2C[C@@H](O)CC[C@H]21` (some centres undefined), for which the inhibitory constant (Ki) on Cannabinoid receptor 1 (read-out: Ki) came out at 100 µM; at Cannabinoid receptor 2 [1] (read-out: Ki), 15 µM; at Cannabinoid receptor 2 [2] it was 3.7 µM.
As for `CC1(C)Oc2cc(CNC34CC5CC(CC(C5)C3)C4)cc(O)c2[C@@H]2C[C@H](O)CC[C@H]21`, the inhibition constant Ki was determined as 150 µM at Cannabinoid receptor 1 (read-out: Ki), 10 µM at Cannabinoid receptor 2 [1] (read-out: Ki) and 0.5 µM at Cannabinoid receptor 2 [2].
`CC1(C)Oc2cc(CNC34CC5CC(CC(C5)C3)C4)cc(O)c2[C@@H]2C[C@@H](O)CC[C@H]21`: the results for the inhibitory constant (Ki) at Cannabinoid receptor 1 (read-out: Ki), at Cannabinoid receptor 2 [1] (read-out: Ki) and at Cannabinoid receptor 2 [2] were 100 µM, 25 µM and 5 µM, respectively.
Consider `CC1(C)Oc2cc(CNC3C4CC5CC(C4)CC3C5)cc(O)c2[C@@H]2C[C@H](O)CC[C@H]21` (some centres undefined), for which the Ki at Cannabinoid receptor 1 (read-out: Ki) came to 150 µM; on Cannabinoid receptor 2 [1] (read-out: Ki) it was 20 µM; at Cannabinoid receptor 2 [2], 6.2 µM.
`CC1(C)Oc2cc(CNC3C4CC5CC(C4)CC3C5)cc(O)c2[C@@H]2C[C@@H](O)CC[C@H]21` (some centres undefined): the Ki result at Cannabinoid receptor 1 is “Not Active”; at Cannabinoid receptor 2 [1] (read-out: Ki), 25 µM; at Cannabinoid receptor 2 [2], 7.5 µM.
Consider `CC1(C)Oc2cc(C34CC5CC(CC(C5)O3)C4)cc(O)c2[C@@H]2C[C@H](O)CC[C@H]21`, for which the figures for the inhibition constant (Ki) on Cannabinoid receptor 1 (read-out: Ki), at Cannabinoid receptor 2 [1] (read-out: Ki) and at Cannabinoid receptor 2 [2] were 0.023 µM, 0.019 µM and 0.018 µM, respectively.
Regarding `CC1(C)Oc2cc(C34CC5CC(CC(C5)O3)C4)cc(O)c2[C@@H]2C[C@@H](O)CC[C@H]21`, the results for the inhibition constant Ki at Cannabinoid receptor 1 (read-out: Ki), at Cannabinoid receptor 2 [1] (read-out: Ki) and on Cannabinoid receptor 2 [2] were 0.55 µM, 1.3 µM and 0.54 µM, respectively.
On to `CC1=CC[C@@H]2[C@@H](C1)c1c(O)cc(C34CC5CC(CC(C5)C3)C4)cc1OC2(C)C`, for which the Ki result on Cannabinoid receptor 2 [1] (hek293) is given as “Not Active”.
